Source: ChEMBL document CHEMBL5390247, “Aryl azoles based scaffolds for disrupting tumor microenvironment” (Bioorg Med Chem, 2023)
Calls of active or inactive are those of the source. No cut-off for these calls is given here.

How the values were obtained:
[1] = tested on: HT-29; assay: Immunomodulatory activity in human HT-29 cells co-cultured with interferon gamma-stimulated THP-1 cells assessed as relative PD-L1 protein expression in membrane at 100 uM incubated for 48 hrs by flow cytometry analysis relative to control; format: functional
[2] = tested on: HT-29; assay: Immunomodulatory activity in human HT-29 cells co-cultured with interferon gamma-stimulated THP-1 cells assessed as IL-6 level at 100 uM incubated for 48 hrs by ELISA analysis (reference value: 192 +/- 16 pg/ml); format: functional
Outline: (§1)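 HT-29 cells co-cultured with IFN-γ (10 ng/ml)-stimulated THP-1 cells and treated 48 h with compound at 100 µM. Culture media collected and IL-6 measured by human IL-6 ELISA, in pg/mL and as % of control. Mean of three experiments.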

[3] = tested on: HT-29; assay: Immunomodulatory activity in human HT-29 cells co-cultured with interferon gamma-stimulated THP-1 cells assessed as induction of morphological changes by measuring rounded cell morphology at 100 uM incubated for 48 hrs; format: functional, cell-based
Outline: (§2)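 HT-29 cells co-cultured with IFN-γ-stimulated THP-1 cells and treated 48 h with compounds at 100 µM, with DMSO as control. Cell shrinkage and rounded morphology assessed by microscopy images.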

[4] = tested on: HT-29; assay: Immunomodulatory activity in human HT-29 cells co-cultured with interferon gamma-stimulated THP-1 cells assessed as relative CD-47 protein expression in membrane at 100 uM incubated for 48 hrs by flow cytometry analysis relative to control; format: functional
[5] = tested on: HT-29; assay: Immunomodulatory activity in human HT-29 cells co-cultured with interferon gamma-stimulated THP-1 cells assessed as relative IL-6 level at 100 uM incubated for 48 hrs by ELISA analysis relative to control; format: functional; outline: as §1
[6] = tested on: HMEC-1; assay: Antiangiogenic activity in HMEC-1 cells assessed as inhibition of endothelial microtubes formation at 100 uM incubated for 24 hrs by matrigel based imaging analysis; format: functional, cell-based; details: Homo sapiens
Outline: (§3)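 HMEC-1 cells at 2 × 10^4 cells/well seeded on Matrigel (10 mg/mL, gelled 30 min at 37 °C) in EGM-2MV medium with SingleQuots, allowed to attach 30 min at 37 °C. Compounds then added in medium; after 24 h at 37 °C, microtube formation/destruction evaluated from pictures.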

[7] = tested on: HT-29; assay: Immunomodulatory activity in human HT-29 cells co-cultured with interferon gamma-stimulated THP-1 cells assessed as cell viability at 100 uM incubated for 48 hrs by flow cytometry analysis relative to control; format: functional; details: read-out: Activity
Outline: (§4)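 HT-29 cells at 10^5/well seeded and grown 24 h. Medium then replaced with medium containing IFN-γ (10 ng/ml), 5 × 10^5 THP-1 cells/well and compound at 100 µM; DMSO used as control. After 48 h, THP-1 cells collected from supernatant and cancer cells by trypsinisation. Both fixed in 4% paraformaldehyde and counted by flow cytometry relative to control.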

[8] = tested on: HT-29; assay: Immunomodulatory activity in human HT-29 cells co-cultured with interferon gamma-stimulated THP-1 cells assessed as induction of morphological changes by measuring cell shrinkage at 100 uM incubated for 48 hrs; format: functional, cell-based; outline: as §2
[9] = tested on: HT-29; assay: Immunomodulatory activity in human HT-29 cells co-cultured with interferon gamma-stimulated THP-1 cells assessed as reduction in number of cells at 100 uM incubated for 48 hrs; format: functional, cell-based; outline: as §4
[10] = Toxicity against interferon gamma-stimulated human THP-1 monocyte cells co-cultured with human HT-29 cells assessed as reduction in cell viability at 100 uM incubated for 48 hrs by flow cytometry analysis; format: cell-based; details: thp-1, 48 h; outline: as §4
[11] = tested on: HT-29; assay: Antiproliferative activity against human HT-29 cells assessed as reduction in IL-6 secretion at 100 uM incubated for 48 hrs by ELISA assay; format: functional, cell-based
Outline: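 HT-29 monocultures at 10^5 cells/well treated 48 h with compound at 100 µM in 500 µL growth medium. Media collected and secreted IL-6 measured with a human IL-6 ELISA kit.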

[12] = tested on: HEK293; assay: Anti-vasculogenic activity against HEK293 cells assessed as disruption of tube-like structures at 100 uM incubated for 24 hrs by Matrigel based imaging analysis; format: functional, cell-based; details: Homo sapiens
Outline: (§5)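 HEK-293 cells seeded at 5 × 10^4 cells/well on Matrigel (pre-incubated with medium 24 h at 37 °C), grown 24 h at 37 °C until tube-like structures form; compounds then added in medium and incubated a further 24 h at 37 °C. Disruption of preformed tube-like structures assessed by imaging.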

[13] = tested on: HMEC-1; assay: Antiangiogenic activity in HMEC-1 cells assessed as inhibition of endothelial microtubes formation at <75 uM incubated for 24 hrs by matrigel based imaging analysis; format: functional, cell-based; details: Homo sapiens; outline: as §3
[14] = tested on: HT-29; assay: Immunomodulatory activity in human HT-29 cells co-cultured with interferon gamma-stimulated THP-1 cells assessed as inhibition of cell growth at 100 uM incubated for 48 hrs by flow cytometry analysis relative to control; format: functional; outline: as §4
[15] = tested on: HEK293; assay: Anti-vasculogenic activity against HEK293 cells assessed as disruption of tube-like structures at <75 uM incubated for 24 hrs by Matrigel based imaging analysis; format: functional, cell-based; details: Homo sapiens; outline: as §5
[16] = tested on: HT-29; assay: Antiproliferative activity against human HT-29 cells assessed as relative PD-L1 protein expression in whole cell at 100 uM incubated for 48 hrs by flow cytometry analysis relative to control; format: functional
[17] = tested on: HT-29; assay: Antiproliferative activity against human HT-29 cells assessed as relative c-Myc protein expression at 100 uM incubated for 48 hrs by flow cytometry analysis relative to control; format: functional
[18] = tested on: HT-29; assay: Immunomodulatory activity in human HT-29 cells co-cultured with interferon gamma-stimulated THP-1 cells assessed as inhibition of CD-47 protein expression at 100 uM incubated for 48 hrs by flow cytometry analysis relative to control; format: functional
[19] = tested on: HT-29; assay: Antiproliferative activity against human HT-29 cells assessed as relative VEGFR-2 protein expression in whole cell at 100 uM incubated for 48 hrs by flow cytometry analysis relative to control; format: functional
[20] = tested on: HT-29; assay: Antiproliferative activity against human HT-29 cells assessed as relative PD-L1 protein expression in membrane at 100 uM incubated for 48 hrs by flow cytometry analysis relative to control; format: functional
[21] = tested on: HT-29; assay: Antiproliferative activity against human HT-29 cells assessed as relative VEGFR-2 protein expression in membrane at 100 uM incubated for 48 hrs by flow cytometry analysis relative to control; format: functional
[22] = tested on: MCF7; assay: Antiproliferative activity against human MCF7 cells assessed as reduction in cell viability incubated for 48 hrs by MTT assay; format: functional, cell-based; details: MCF7, 48 h
Outline: (§6)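 MTT dye-reduction assay. Cells at 5 × 10^3/well in DMEM with 10% FBS, treated with serial dilutions of compound (DMSO stocks) for 2 days at 37 °C, 5% CO2. MTT added for a further 3 h, formazan dissolved in DMSO, absorbance read at 550 nm. Viability expressed as % of untreated cells; IC50 determined graphically from three independent experiments.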

[23] = tested on: A549; assay: Antiproliferative activity against human A549 cells assessed as reduction in cell viability incubated for 48 hrs by MTT assay; format: functional, cell-based; details: A549, 48 h; outline: as §6
[24] = Cytotoxicity against HEK293 cells assessed as reduction in cell viability incubated for 48 hrs by MTT assay; format: toxicity, cell-based; details: human; outline: as §6
[25] = tested on: HT-29; assay: Antiproliferative activity against human HT-29 cells assessed as reduction in cell viability incubated for 48 hrs by MTT assay; format: functional, cell-based; details: HT-29, 48 h; outline: as §6

Compound | Activity [1] [%] | Activity [3] | Activity [4] [%] | viability at 100 µM [7] [%] | Activity [8] | Activity [9] | Activity [10] | inhibition at 100 µM [14] [%] | Activity [16] [%] | Activity [17] [%] | inhibition at 100 µM [18] [%] | Activity [19] [%] | Activity [20] [%] | Activity [21] [%] | IC50 [22] [µM] | IC50 [23] [µM] | IC50 at 48 h [24] [µM] | IC50 [25] [µM] | further results
Nc1cccc(-c2cn(Cc3ccc(Cl)cc3)nn2)c1 | 140 | Active | 91 | 5 | Active | Active | Non-Toxic | > 90 |  |  |  |  |  |  |  |  |  |  | Activity [2]: 189 pg/mL; Activity [5]: 98%; Activity [6]: Active; Activity [11]: inactive; Activity [12]: Active; Activity [13]: inactive; Activity [15]: inactive
COc1ccc(Cn2nnc(-c3cccc(N)c3)n2)cc1 | 100 | Active | 58 | 45 | Active | Active | Non-Toxic |  | 99 | 75 | > 30 | 75 | >100 | >100 |  |  |  |  | 
O=[N+]([O-])c1cccc(-c2nnn(Cc3ccccc3Cl)n2)c1 | 108 |  | 87 | 44 |  |  | Non-Toxic |  | 89 | 86 |  | 53 | 98 | 97 | > 100 | > 100 | > 100 | 81 | 
O=[N+]([O-])c1cccc(-c2nnn(Cc3ccc(Cl)cc3)n2)c1 | 93 |  | 88 | 93 |  |  | Non-Toxic |  | 87 | 90 |  | 45 | 93 | 95 | 84 | > 100 | > 100 | > 100 | 
Cc1ccc(Cn2nnc(-c3cccc(N)c3)n2)cc1 | 90 |  | 67 | 28 |  |  | Non-Toxic | > 70 |  |  | > 30 |  |  |  |  |  |  |  | 
Nc1cccc(-c2cn(Cc3ccc(Br)cc3)nn2)c1 | 154 | Active | 92 | 8 | Active | Active | Non-Toxic | > 90 |  |  |  |  |  |  |  |  |  |  | Activity [2]: 183 pg/mL; Activity [5]: 95%; Activity [6]: Active; Activity [11]: inactive; Activity [12]: Active; Activity [13]: inactive; Activity [15]: inactive
COc1cccc(Cn2nnc(-c3cccc([N+](=O)[O-])c3)n2)c1 | 88 | Active | 77 | 40 | Active | Active | Non-Toxic |  | >100 | 75 |  | 42 | 83 | >100 |  |  |  |  | 
O=[N+]([O-])c1cccc(-c2nnn(Cc3ccc(Br)cc3)n2)c1 | 93 |  | 87 | 52 |  |  | Non-Toxic |  | 93 | 72 |  | 71 | >100 | 96 | > 100 | 39 | > 100 | > 100 | 
Cc1cccc(Cn2nnc(-c3cccc(N)c3)n2)c1 | 99 |  | 69 | 15 |  |  | Non-Toxic | > 70 | 81 | >100 | > 30 | >100 | >100 | >100 |  |  |  |  | 
